Reference: ChEMBL document CHEMBL3826907, “Design, synthesis and anti-P. falciparum activity of pyrazolopyridine-sulfonamide derivatives” (Bioorg Med Chem, 2016)

Columns and labels:
[1] = Cytotoxicity against african green monkey BGM cells after 24 hrs by MTT assay; format: cell-based; conditions: chlorocebus aethiops, read-out: MLD50
In short: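 MTT (3 mg/mL) was added, the supernatant was removed after 3 h, and the dye was dissolved in DMSO. Read at 570 nm. MLD50 (minimal lethal dose for 50% of cells) taken from non-linear regression dose–response curves.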

Plasmodium falciparum [2] = assay: Antimalarial activity against chloroquine/sulfadoxine-resistant Plasmodium falciparum W2 infected in human A+ erythrocytes assessed as reduction in parasite growth after 72 hrs by HRP2 detection based ELISA; format: functional, organism-based; conditions: W2, 72 h
In short: (§1)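 P. falciparum W2 cultured in human A+ erythrocytes in RPMI 1640 with human serum, sorbitol-synchronized to rings. Parasitemia 0.05%, hematocrit 1.5%. […] Three freeze-thaw cycles, then HRPII sandwich ELISA read at 450 nm. IC50 from non-linear regression dose–response curves, three separate experiments (±SD).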

[3] = Selectivity index, ratio of MLD50 for african green monkey BGM cells to IC50 for chloroquine/sulfadoxine-resistant Plasmodium falciparum W2; format: toxicity, cell-based; conditions: read-out: Selectivity Index
In short: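 Selectivity index calculated from the BGM MLD50 (24 h MTT, 570 nm, non-linear regression) and the W2 IC50 (72 h HRPII ELISA in A+ erythrocytes).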

Plasmodium falciparum [4] = assay: Antimalarial activity against chloroquine-resistant Plasmodium falciparum W2; format: functional, organism-based; in short: as §1
Plasmodium falciparum [5] = assay: Antimalarial activity against chloroquine-resistant and mefloquine-sensitive Plasmodium falciparum W2 infected in human A+ erythrocytes after 72 hrs by HRP2 detection based ELISA; format: functional, organism-based; conditions: W2, 72 h; in short: as §1

| Compound | CC50 at 24 h [1] [µM] | IC50 (Plasmodium falciparum [2]) [µM] | selectivity ratio [3] | IC50 (Plasmodium falciparum [4]) [µM] | IC50 (Plasmodium falciparum [5]) [µM] |
| --- | --- | --- | --- | --- | --- |
| COc1ccc(S(=O)(=O)NCCCCNc2c(C#N)cnc3c2cnn3-c2ccccc2)cc1 | 498 | 5 | 99.6 |  |  |
| N#Cc1cnc2c(cnn2-c2ccccc2)c1NCCCCN | 503 | 5 | 101 |  |  |
| CCOC(=O)c1cnc2c(cnn2-c2ccccc2)c1NCCCCNS(=O)(=O)c1ccccc1 | 822 | 6.52 | 126 |  |  |
| N#Cc1cnc2c(cnn2-c2ccccc2)c1NCCCCNS(=O)(=O)c1ccccc1 | 248 | 4.2 | 59 |  |  |
| CCOC(=O)c1cnc2c(cnn2-c2ccccc2)c1NCCCCNS(=O)(=O)c1ccc(OC)cc1 | 995 | 9.3 | 107 |  |  |
| O=Cc1cn(-c2ccnc3cc(Cl)ccc23)nn1 |  |  |  | 1.4 |  |
| CCOC(=O)c1cnc2c(cnn2-c2ccccc2)c1NCCCCNS(=O)(=O)c1ccc(Cl)cc1 | > 1000 | 3.6 | > 278 |  |  |
| Cc1ccc(S(=O)(=O)NCCCCNc2c(C#N)cnc3c2cnn3-c2ccccc2)cc1 | 682 | 3.6 | 189 |  |  |
| N#Cc1cnc2c(cnn2-c2ccccc2)c1NCCCCNS(=O)(=O)c1ccc(Cl)cc1 | 418 | 7.5 | 55.7 |  |  |
| N#Cc1cnc2c(cnn2-c2ccccc2)c1NCCCCNS(=O)(=O)c1ccc(F)cc1 | 508 | 9.3 | 54.6 |  |  |
| CCOC(=O)c1cnc2c(cnn2-c2ccccc2)c1NCCCCNS(=O)(=O)c1ccc(F)cc1 | 993 | 4.12 | 241 |  |  |
| CCOC(=O)c1cnc2c(cnn2-c2ccccc2)c1NCCCCNS(=O)(=O)c1ccc(C)cc1 | 596 | 3.46 | 172 |  |  |
| Cc1cc(Nc2ccc3ccccc3c2)n2nc(C(F)(F)F)nc2n1 |  |  |  |  | 0.023 |
| COc1ncnc(NS(=O)(=O)c2ccc(N)cc2)c1OC [SULFADOXINE] | 310 | 15 | 20.7 |  |  |
